“And” between values parts separate entries of the source, which are not always exact repeats. Identical values can stand only once. Like-named read-outs stand apart in the source and are kept apart here.
Legend:
[1] = system: human cervical carcinoma cell line (HeLa); test: MTS cytotoxicity assay, HeLa; format: cell-based
Method in brief: (§1)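 Cells grown in DMEM or RPMI 1640 with 10% FBS and penicillin/streptomycin (37 °C, 5% CO2), seeded at 4000–6000 cells per mL, then after 24 h treated for 48 h with several concentrations (DMSO stock 100 mM). Medium replaced, MTS added for 3 h at 37 °C, A492 read. Inhibition % relative to untreated and blank; IC50 by curve fitting; at least three wells per concentration.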

[2] = system: human hepatoma carcinoma cell lines (HepG2); test: MTS cytotoxicity assay, HepG2; format: cell-based
Method in brief: as §1

[3] = system: human tongue carcinoma cell line (SCC-15); test: MTS cytotoxicity assay, SCC-15; format: cell-based
Method in brief: as §1

[4] = system: human breast carcinoma cell line (MCF-7); test: MTS cytotoxicity assay, MCF-7; format: cell-based
Method in brief: as §1

[5] = system: Bax; test: Western blotting, Bax expression in HeLa cells; format: cell-based, human; settings: 25 nM, 50 nM and 100 nM, 48 h
Method in brief: (§2)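 HeLa cells seeded at 1 × 10^5 cells per mL overnight, then given test compound (25, 50, 100 nM final) for 48 h. Lysed on ice 20 min; protein quantified by BCA. Equal protein run on SDS-PAGE and transferred to PVDF, then blocked in 5% nonfat milk. Primary antibodies (p53, Bcl-2, Bax, GAPDH loading) overnight at 4 °C; peroxidase secondary 2 h; chemiluminescent detection.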

[6] = system: p53; test: Western blotting, p53 expression in HeLa cells; format: cell-based, human; settings: 25 nM, 50 nM and 100 nM, 48 h
Method in brief: as §2

[7] = system: Bcl-2; test: Western blotting, Bcl-2 expression in HeLa cells; format: cell-based, human; settings: 25 nM, 50 nM and 100 nM, 48 h
Method in brief: as §2

[8] = system: human umbilical vein endothelial cells (HUVEC); test: MTS cytotoxicity assay, HUVEC normal cells; format: cell-based; settings: read-out: IC50 HUVEC, 48 h treatment
Method in brief: as §1

[9] = system: HeLa cells; test: Wound healing assay; format: cell-based, human; settings: serum starved
Method in brief: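 HeLa cells seeded at 2.5 × 10^5 cells per mL and grown to about 90% confluence; monolayer scratched with p10 tips, washed twice in PBS. Serum-free medium with test compound (25, 50, 100 nM final) or DMSO for 48 h. Gaps photographed at 0, 24, 48 h (10× magnification); healing rate from change in wound area; three independent experiments.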

[10] = system: HeLa cells; test: 7-AAD/annexin V flow cytometry apoptosis assay; format: cell-based, human; settings: 100 nM
Method in brief: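 HeLa cells seeded at 1 × 10^5 cells per mL, grown overnight, then exposed to test compound (25, 50 or 100 nM final) for 24, 36 or 48 h. Cells were washed in cold PBS, trypsinized, and stained with annexin V-FITC plus 7-AAD for 15 min at room temperature in the dark. Analysed by flow cytometry; apoptotic % = early (annexin V+) plus late (annexin V+/7-AAD+).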

[11] = system: Bel-7402, MCF-7 and MIA-PaCa cells; settings: 250 mg kg^−1, i.p.; cited from earlier work
[12] = system: BT20 cells; settings: 200 mg kg^−1, i.p.; cited from earlier work
[13] = system: 94 different cancer cell lines; settings: read-out: IC50 values against 94 different cancer cell lines; in vitro; cited from earlier work
[14] = system: normal cells, such as HFL, PrEC, HMEC and HUVEC; settings: unless its concentration exceeded 5–10 μM; cited from earlier work
[15] = Homo sapiens, HeLa, 48 h, read-out: IC50 HeLa, MTS, 48 h treatment
[16] = Homo sapiens, HepG2, 48 h, read-out: IC50 HepG2, MTS, 48 h treatment
[17] = Homo sapiens, SCC-15, 48 h, read-out: IC50 SCC-15, MTS, 48 h treatment
[18] = Homo sapiens, MCF7, 48 h, read-out: IC50 MCF-7, MTS, 48 h treatment

Row | SMILES | IC50 [1, 15] | IC50 [2, 16] | IC50 [3, 17] | IC50 [4, 18] | also measured
1 | COc1ccc(C[S+]([O-])c2ccc3ccccc3c2)cc1N (stereo not shown) [12a, 2-Methoxy-5-((naphthalen-2-ylsulfinyl)methyl)aniline] | 173 ± 31 nM | 434 ± 38 nM | 148 ± 27 nM | 681 ± 48 nM | 
2 | COc1ccc(CS(=O)(=O)c2ccc3ccccc3c2)cc1N [12b, 2-Methoxy-5-((naphthalen-2-ylsulfonyl)methyl)aniline] | 30 ± 5 nM | 43 ± 7 nM | 28 ± 6 nM | 110 ± 14 nM | 
3 | COc1ccc(C[S+]([O-])c2ccc3cc(Br)ccc3c2)cc1N (stereo not shown) [12c, 5-(((6-Bromonaphthalen-2-yl)sulfinyl)methyl)-2-methoxyaniline] | 92 ± 9 nM | 1310 ± 91 nM | 264 ± 27 nM | 858 ± 88 nM | 
4 | COc1ccc(CS(=O)(=O)c2ccc3cc(Br)ccc3c2)cc1N [12d, 5-(((6-Bromonaphthalen-2-yl)sulfonyl)methyl)-2-methoxyaniline] | 64 ± 5 nM | 402 ± 35 nM | 78 ± 2 nM | 95 ± 8 nM | 
5 | COc1ccc(CSc2ccc3ccccc3c2)cc1N [12e, 2-Methoxy-5-((naphthalen-2-ylthio)methyl)aniline] | 4060 ± 316 nM | 42600 ± 3810 nM | 2210 ± 314 nM | 17500 ± 2320 nM | 
6 | COc1ccc(C[S+]([O-])c2ccc3ccccc3c2)cc1NCC(=O)O (stereo not shown) [15a, (2-Methoxy-5-((naphthalen-2-ylsulfinyl)methyl)phenyl)glycine] | 230 ± 4 nM | 5080 ± 318 nM | 722 ± 29 nM | 2030 ± 73 nM | 
7 | COc1ccc(CS(=O)(=O)c2ccc3ccccc3c2)cc1NCC(=O)O [15b, (2-Methoxy-5-((naphthalen-2-ylsulfonyl)methyl)phenyl)glycine] |  |  |  |  | expression of proapoptotic protein Bax [5]: up-regulation; IC50 ([1]; read-out: IC50 HeLa, MTS, 48 h treatment): 64 ± 5 nM; levels of the proapoptotic protein p53 [6]: increased significantly; expression of antiapoptotic protein Bcl-2 [7]: down-regulation; IC50 [8]: 1060 ± 48 nM; IC50 ([2]; read-out: IC50 HepG2, MTS, 48 h treatment): 390 ± 13 nM; Wound healing rate ([9]; 25 nM, 24 h, control 46.4): 20.0% and 20.0 ± 3.5 %; Wound healing rate ([9]; 25 nM, 48 h, control 70.8): 32.0% and 32.0 ± 6.1 %; Wound healing rate ([9]; 50 nM, 24 h, control 46.4): 13.2 ± 2.2 %; Wound healing rate ([9]; 50 nM, 48 h, control 70.8): 15.5 ± 3.4 %; Wound healing rate ([9]; 100 nM, 24 h, control 46.4): 3.9% and 3.9 ± 3.0 %; Wound healing rate ([9]; 100 nM, 48 h, control 70.8): 4.4% and 4.4 ± 2.7 %; IC50 ([3]; read-out: IC50 SCC-15, MTS, 48 h treatment): 15 ± 2 nM; IC50 ([4]; read-out: IC50 MCF-7, MTS, 48 h treatment): 29 ± 1 nM; apoptotic values (early and late apoptotic states) ([10]; 24 h): 9.2%; apoptotic values (early and late apoptotic states) ([10]; 36 h): 30.2%; apoptotic values (early and late apoptotic states) ([10]; 48 h): 53.2%
8 | COc1cc(OC)c(/C=C/S(=O)(=O)Cc2ccc(OC)c(NCC(=O)O)c2)c(OC)c1 [Rigosertib, reference compound] | 65 ± 5 nM | 108 ± 17 nM | 35 ± 3 nM | 22 ± 3 nM | tumor growth in mouse xenograft models [11]: significantly suppress tumor growth; tumor growth in mouse xenograft model [12]: remarkably inhibit tumor growth; IC50 [13]: 50 to 250 nM; anti-proliferative effect on normal cells [14]: little or no anti-proliferative effect

Source: PMC9043816 (RSC Advances, 2021)
